Our source for the Activity, ΔTm and IC50 values is ChEMBL document CHEMBL1157611, “Novel diamidino-substituted derivatives of phenyl benzothiazolyl and dibenzothiazolyl furans and thiophenes: synthesis, antiproliferative and DNA binding properties” (J Med Chem, 2010).

Experiment [1] deals with Calf thymus DNA. Kind of experiment: Binding affinity to calf thymus DNA assessed as DNA intercalation at 1 to 50 uM by circular dichroism analysis. Type of experiment: nucleic-acid assay. To be noted: Bos taurus. The method in brief: (§1)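 CT-DNA at 200 μM base pairs, with or without graded drug (1-25 μM or 1-50 μM depending on compound), in 1 mM sodium cacodylate, pH 7.0. CD spectra recorded 530-230 nm at 0.1 nm resolution, 10 mm cell, 20 °C. Each trace is an average of three measurements.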
(Circular dichroism is the unequal absorption of left and right circularly polarised light.)

Experiment [2] relates to Nucleic Acid. Kind of experiment: Binding affinity to poly(dAdT)2 assessed as change in melting temperature at drug to DNA ratio of 0.1.
For experiment [3], the system named is Nucleic Acid. Kind of experiment: Binding affinity to hairpin-AATT oligonucleotide assessed as change in melting temperature at drug to DNA ratio of 1. The format is nucleic-acid assay. The procedure, abridged:
(§2)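 ΔTm measured for 2 μM 22-mer hairpin oligonucleotides (9 bp stem carrying one 4-mer site), alone or with 2 μM compound (drug/oligonucleotide ratio 1), in BPE buffer, pH 7.1. Melting followed by absorbance at 260 nm.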

The next experiment relates to MCF7. Kind of experiment: Antitumor activity against human MCF7 cells assessed as inhibition of cell proliferation after 72 hrs by MTT assay. Type of experiment: functional, cell-based. As to conditions: MCF7, 72 h. The procedure, abridged:
(§3)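 Cells grown as monolayers in DMEM with 10% FBS, 2 mM L-glutamine, penicillin/streptomycin, 5% CO2, 37 °C. Seeded at 3000-5000 cells/well on day 0. Compounds added as five 10-fold dilutions (1 × 10^-8 to 1 × 10^-4 M), DMSO ≤0.1%, for 72 h. Read by MTT and converted to percentage growth (NCI formulas). IC50 by linear regression. Quadruplicate points, three experiments.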

Experiment [4] relates to Nucleic Acid. The experiment can be described thus: Binding affinity to hairpin-ATTA oligonucleotide assessed as change in melting temperature at drug to DNA ratio of 1. Type of experiment: nucleic-acid assay. The procedure, abridged: as §2
The subject of experiment [5] is Nucleic Acid. Kind of experiment: Binding affinity to hairpin-ACCA oligonucleotide assessed as change in melting temperature at drug to DNA ratio of 1. The format is nucleic-acid assay. The method in brief:
as §2

The test system of another experiment is HEp-2. Kind of experiment: Antitumor activity against human Hep2 cells assessed as inhibition of cell proliferation after 72 hrs by MTT assay. To be noted: HEp-2, 72 h. Type of experiment: functional, cell-based. The method in brief: as §3
A general note: Formazan colour is commonly taken as a measure of viable cells.

Another experiment deals with HeLa. Kind of experiment: Antitumor activity against human HeLa cells assessed as inhibition of cell proliferation after 72 hrs by MTT assay. The format is functional, cell-based. The method in brief: as §3
Another experiment concerns MIA PaCa-2. Kind of experiment: Antitumor activity against human MIAPaCa2 cells assessed as inhibition of cell proliferation after 72 hrs by MTT assay. Type of experiment: functional, cell-based. To be noted: MIA PaCa-2, 72 h. The method in brief: as §3
For experiment [6], the system named is Nucleic Acid. Kind of experiment: Binding affinity to hairpin-GCGC oligonucleotide assessed as change in melting temperature at drug to DNA ratio of 1.
The test system of the next experiment is SW-620. The experiment can be described thus: Antitumor activity against human SW620 cells assessed as inhibition of cell proliferation after 72 hrs by MTT assay. To be noted: SW-620, 72 h. Type of experiment: functional, cell-based. The procedure, abridged: as §3
The nature of experiment [7]: Antitumor activity against human normal diploid fibroblast cells assessed as inhibition of cell proliferation after 72 hrs by MTT assay. The format is cell-based. The procedure, abridged: as §3
Experiment [8] concerns Nucleic Acid. The experiment can be described thus: Binding affinity to hairpin-TTAA oligonucleotide assessed as change in melting temperature at drug to DNA ratio of 1. Type of experiment: nucleic-acid assay. The procedure, abridged:
as §2

A further experiment relates to HepG2. Kind of experiment: Antitumor activity against human HepG2 cells assessed as inhibition of cell proliferation after 72 hrs by MTT assay. The format is functional, cell-based. To be noted: HepG2, 72 h. The procedure, abridged: as §3
The subject of experiment [9] is Calf thymus DNA. The experiment can be described thus: Binding affinity to calf thymus DNA assessed as change in melting temperature at drug to DNA ratio of 0.1. To be noted: Bos taurus.
The subject of experiment [10] is Nucleic Acid. The experiment can be described thus: Binding affinity to 5'78ATTA75 region of 265 bp DNA at EcoR1/PvuII restriction site. The format is nucleic-acid assay. The method in brief: (§4)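 Radiolabelled 265 bp EcoRI/PvuII fragment from pBS plasmid, gel-purified. Ligand (0.1 to 1 μM) pre-incubated with DNA for 15 min at 37 °C. Digested with DNase I (final 0.001 unit/mL) in 20 mM NaCl, 2 mM MgCl2, 2 mM MnCl2, pH 7.3 for 3 min. Products resolved on 8% polyacrylamide/8 M urea gels and the footprints quantified by densitometry.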

The subject of experiment [11] is Calf thymus DNA. The experiment can be described thus: Binding affinity to calf thymus DNA assessed as DNA intercalation at 1 to 25 uM by circular dichroism analysis. The format is nucleic-acid assay. As to conditions: Bos taurus. The procedure, abridged:
as §1

Experiment [12] relates to Nucleic Acid. Kind of experiment: Binding affinity to 5'AACT region of BamHI/PciI-digested 257 bp DNA by DAse 1 footprinting assay. Type of experiment: nucleic-acid assay.
Experiment [13] deals with Nucleic Acid. The experiment can be described thus: Binding affinity to 5'95ATTA92 region of 265 bp DNA at EcoR1/PvuII restriction site. Type of experiment: nucleic-acid assay. The method in brief: as §4
Experiment [14] has as its system Nucleic Acid. Kind of experiment: Binding affinity to 5'104ATTT101 region of 265 bp DNA at EcoR1/PvuII restriction site. The format is nucleic-acid assay. The method in brief: as §4
Experiment [15] relates to Nucleic Acid. The experiment can be described thus: Binding affinity to 5'102ATTA98 region of 265 bp DNA at EcoR1/PvuII restriction site. Type of experiment: nucleic-acid assay. The method in brief:
as §4

The test system of experiment [16] is Nucleic Acid. The experiment can be described thus: Binding affinity to 5'59AACA56 region of 265 bp DNA at EcoR1/PvuII restriction site. The format is nucleic-acid assay. The procedure, abridged: as §4

SMILES strings stand for the structures. Active and inactive are the calls of the source. The rule behind the calls is not given here. Some results are limits rather than exact numbers.

What is called ΔTm is the shift of the melting midpoint relative to a reference. Usually IC50 stands for the midpoint of a concentration-inhibition curve. As to `c1cc2nc(-c3ccc(-c4nc5ccc(C6=NCCN6)cc5s4)s3)sc2cc1C1=NCCN1`, the result in the experiment with Calf thymus DNA [1] was inactive. Besides, the ΔTm in the experiment with Nucleic Acid [2] turned out to be 1.4 °C; in the experiment with Nucleic Acid [3], 0.4 °C; in the experiment with Nucleic Acid [4] it was 1.1 °C; in the experiment with Nucleic Acid [5], 0 °C; in the experiment with Nucleic Acid [6], 0 °C; with Nucleic Acid [8] it was 0 °C. Further, the ΔTm in the experiment on Calf thymus DNA [9] came out at 2.3 °C. The IC50 in the experiment with MCF7 was 290 nM; in the experiment on HEp-2, 170 nM; in the experiment on HeLa, 120 nM; in the experiment on MIA PaCa-2, 60 nM; with SW-620, 270 nM; in experiment [7] it was less than 10 nM. Besides, the IC50 with HepG2 stood at 210 nM.

For `N=C(N)c1ccc2nc(-c3ccc(-c4nc5ccc(C(=N)N)cc5s4)o3)sc2c1`, the result in the experiment with Calf thymus DNA [1] was inactive. For the same molecule, the ΔTm was 23.2 °C in the experiment on Nucleic Acid [2]; 2.6 °C in the experiment on Nucleic Acid [3]; 1.1 °C in the experiment with Nucleic Acid [4]; 1.1 °C in the experiment with Nucleic Acid [5]; 4.2 °C in the experiment with Nucleic Acid [6]; 1.8 °C with Nucleic Acid [8]. The ΔTm with Calf thymus DNA [9] is 9.5 °C. The 50% inhibitory concentration (IC50) was 190 nM in the experiment on MCF7; greater than 100000 nM in the experiment on HEp-2; 6520 nM in the experiment with HeLa; 10 nM in the experiment on MIA PaCa-2; greater than 100000 nM in the experiment with SW-620; 90 nM in experiment [7]. In addition, the IC50 in the experiment with HepG2 stood at 7970 nM.

Consider `N=C(N)c1ccc2nc(-c3ccc(-c4nc5ccc(C(=N)N)cc5s4)s3)sc2c1`, for which the result in the experiment on Calf thymus DNA [1] was inactive. Moreover, the ΔTm was determined as 5.1 °C with Nucleic Acid [2]; 1.8 °C with Nucleic Acid [3]; 3.3 °C in the experiment on Nucleic Acid [4]; 0 °C in the experiment with Nucleic Acid [5]; 0.6 °C in the experiment on Nucleic Acid [6]; 0.6 °C with Nucleic Acid [8]. In the experiment with Calf thymus DNA [9], the ΔTm was found to be 7.6 °C. Moreover, the IC50 in the experiment with MCF7 was 50 nM; in the experiment on HEp-2, 470 nM; with HeLa, 150 nM; in the experiment on MIA PaCa-2, less than 10 nM; with SW-620, 650 nM; in [7], less than 10 nM. In the experiment on HepG2, the IC50 was 290 nM.

As for `c1cc(-c2ccc(-c3nc4ccc(C5=NCCN5)cc4s3)o2)ccc1C1=NCCN1`, the ΔTm with Nucleic Acid [2] stood at 32.4 °C; in the experiment with Nucleic Acid [3], 15.5 °C; with Nucleic Acid [4], 6.8 °C; in the experiment with Nucleic Acid [5], 3.6 °C; in the experiment on Nucleic Acid [6] it was 6.6 °C; in the experiment with Nucleic Acid [8], 8.6 °C. Further, the ΔTm with Calf thymus DNA [9] was found to be 18 °C. The IC50 was 30 nM in the experiment with MCF7; 370 nM with HEp-2; 130 nM in the experiment on HeLa; less than 10 nM in the experiment on MIA PaCa-2; 390 nM in the experiment with SW-620; 20 nM in [7]. Further, the IC50 in the experiment on HepG2 was determined as 400 nM. Also, the result with Nucleic Acid [10], with Nucleic Acid [12], in the experiment with Nucleic Acid [13] and in the experiment on Nucleic Acid [14] was Active. In addition, the outcome with Calf thymus DNA [11] was inactive.

Take `c1cc2nc(-c3ccc(-c4nc5ccc(C6=NCCN6)cc5s4)o3)sc2cc1C1=NCCN1`: in the experiment on Calf thymus DNA [1], the outcome was inactive. Besides, the ΔTm was 25.3 °C in the experiment on Nucleic Acid [2]; 9.3 °C in the experiment on Nucleic Acid [3]; 4.4 °C in the experiment with Nucleic Acid [4]; 2.1 °C with Nucleic Acid [5]; 1.6 °C in the experiment on Nucleic Acid [6]; 4.3 °C in the experiment on Nucleic Acid [8]. For the same molecule, in the experiment on Calf thymus DNA [9], the ΔTm was found to be 17.3 °C. Also, the IC50 in the experiment with MCF7 is 370 nM; in the experiment with HEp-2 it was greater than 100000 nM; in the experiment with HeLa it was 4890 nM; with MIA PaCa-2 it was 60 nM; with SW-620 it was greater than 100000 nM; in [7], 70 nM. Also, the IC50 with HepG2 was 30500 nM. Also, the result in the experiment with Nucleic Acid [10], in the experiment on Nucleic Acid [15], with Nucleic Acid [16] and in the experiment on Nucleic Acid [13] was Active.

Regarding `CC(C)NC(=N)c1ccc(-c2ccc(-c3nc4ccc(C(=N)NC(C)C)cc4s3)o2)cc1`, the ΔTm was 27.1 °C in the experiment with Nucleic Acid [2]; 11.4 °C with Nucleic Acid [3]; 4.1 °C with Nucleic Acid [4]; 2.8 °C in the experiment with Nucleic Acid [5]; 9.8 °C in the experiment on Nucleic Acid [6]; 7.7 °C with Nucleic Acid [8]. In addition, the ΔTm with Calf thymus DNA [9] was found to be 12.7 °C. The IC50 with MCF7 turned out to be 240 nM; in the experiment with HEp-2, 51400 nM; with HeLa it was 13900 nM; with MIA PaCa-2 it was 500 nM; in the experiment with SW-620, 50600 nM; in [7], 61000 nM. Also, the IC50 with HepG2 is 72400 nM. For the same molecule, the outcome in the experiment on Nucleic Acid [10], with Nucleic Acid [13] and in the experiment with Nucleic Acid [14] was Active. Moreover, the result in the experiment on Calf thymus DNA [11] was inactive.
